The values below come from ChEMBL document CHEMBL1125265, “FTIR spectral study of intramolecular hydrogen bonding in thromboxane A2 receptor antagonist S-145 and related compounds. 3. Conformation and activity of S-145 analogues” (J Med Chem, 1991).

Common to all, as to assay type: functional
The species named for assay [1] is Oryctolagus cuniculus. Description: In vitro inhibitory concentration measured against U-46,619 (1 uM) induced aggregation of washed platelets (WP) in rabbit; N-Negative.
The species named for assay [2] is Rattus norvegicus. Description: In vitro inhibitory concentration measured against U-46,619 (30 nM) induced contraction for rat aorta.
The species named for assay [3] is Rattus norvegicus. Briefly: In vitro inhibitory concentration measured against collagen ([…]) induced aggregation of washed platelets (WP) in rat. In outline: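 Rat washed platelets; aggregation triggered with collagen at 4 µg/mL; inhibitory concentration reported as IC50, following a procedure from earlier work.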
The species named for assay [4] is Oryctolagus cuniculus. Briefly: In vitro inhibitory concentration measured against U-46,619 (1 uM) induced aggregation of washed platelets (WP) in rabbit.

What is called IC50 is the concentration at which inhibition is half-maximal. Low readings indicate higher potency, high ones lower potency. With `CCCCCCC(O)CCCCCCCCCCC(=O)O` (configuration not stated), the 50% inhibitory concentration (IC50) result in the assay filed under Oryctolagus cuniculus [1] was “Negative”.

Turning to `O=C(O)CCCCCNS(=O)(=O)c1ccccc1`, the values for the IC50 result in the assay listed under Oryctolagus cuniculus [1], in the assay listed under Rattus norvegicus [2] and in the assay listed under Rattus norvegicus [3] were “Negative”, > 140000 nM and > 14500 nM, respectively.

With `O=C(O)CCCCCCCCCCNS(=O)(=O)c1ccccc1`, the IC50 in the assay filed under Oryctolagus cuniculus [4] turned out to be 10000 nM; in the assay listed under Rattus norvegicus [2], 4600 nM; in the assay listed under Rattus norvegicus [3], 4350 nM.

On to `O=C(O)CCCCCCCCNS(=O)(=O)c1ccccc1`, for which the IC50 was determined as 400 nM in the assay listed under Oryctolagus cuniculus [4], 1600 nM in the assay filed under Rattus norvegicus [2] and 410 nM in the assay filed under Rattus norvegicus [3].

For `O=C(O)CCCCCCCCCCCO`, the IC50 entry in the assay listed under Oryctolagus cuniculus [1] was “Negative”.

In the case of `O=C(O)CCCCCCNS(=O)(=O)c1ccccc1`, the IC50 was > 10000 nM in the assay filed under Oryctolagus cuniculus [4], 55300 nM in the assay listed under Rattus norvegicus [2] and 11600 nM in the assay filed under Rattus norvegicus [3].

As to `O=C(O)CCCCNS(=O)(=O)c1ccccc1`, the results for the IC50 entry in the assay listed under Oryctolagus cuniculus [1], in the assay filed under Rattus norvegicus [2] and in the assay filed under Rattus norvegicus [3] were “Negative”, > 140000 nM and > 14500 nM, respectively.

With `O=C(O)CCC/C=C\C[C@@H]1C(NS(=O)(=O)c2ccccc2)C2CC[C@@H]1C2` (some centres not stated), the IC50 in the assay filed under Oryctolagus cuniculus [4] was 6 nM; in the assay filed under Rattus norvegicus [2] it was 1.4 nM; in the assay listed under Rattus norvegicus [3] it was 2.9 nM.

Turning to `O=C(O)CCCNS(=O)(=O)c1ccccc1`, the half-maximal inhibitory concentration (IC50) entry is “Negative” in the assay filed under Oryctolagus cuniculus [1], > 140000 nM in the assay filed under Rattus norvegicus [2] and > 14500 nM in the assay listed under Rattus norvegicus [3].

In the case of `O=C(O)CCCCCCCCCCCNS(=O)(=O)c1ccccc1`, the results for the IC50 in the assay listed under Oryctolagus cuniculus [4], in the assay filed under Rattus norvegicus [2] and in the assay listed under Rattus norvegicus [3] were > 10000 nM, 6400 nM and 3480 nM, respectively.

`O=C(O)CCC/C=C\CCCNS(=O)(=O)c1ccccc1`: the IC50 in the assay filed under Oryctolagus cuniculus [4] is 48 nM; in the assay listed under Rattus norvegicus [3], 41 nM.

As to `O=C(O)CCCCCCCNS(=O)(=O)c1ccccc1`, the IC50 in the assay filed under Oryctolagus cuniculus [4] was determined as 700 nM; in the assay listed under Rattus norvegicus [2], 2800 nM; in the assay filed under Rattus norvegicus [3] it was 290 nM.

As for `O=C(O)COc1ccc(CCNS(=O)(=O)c2ccccc2)cc1` [SULOTROBAN], the IC50 in the assay listed under Oryctolagus cuniculus [4] is 300 nM.
